How the values were obtained:
Neuraminidase [1] = target: T1, Neuraminidase (Influenza A virus, UniProt B4URF0); experiment: Inhibition of influenza A virus (A/Guangdong/376/2001(H1N1)) neuraminidase infected in chick embryo using MUNANA as substrate after 1 hr by spectrophotometric analysis
Neuraminidase [2] = target: T1, Neuraminidase; experiment: Inhibition of Influenza A virus (A/Indonesia/5/2005(H5N1)) neuraminidase infected in chick embryo using MUNANA as substrate after 1 hr by spectrophotometric analysis
Neuraminidase [3] = target: T1, Neuraminidase; experiment: Inhibition of Influenza A virus (A/Sydney/5/1997(H3N2)) neuraminidase infected in chick embryo using MUNANA as substrate after 1 hr by spectrophotometric analysis
[4] = Cmax in Sprague-Dawley rat at 10 mg/kg, po; format: ADME, organism-based; parameters: dose 10 mg/kg, route oral; settings: in vivo
Procedure, shortened: (§1)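 Single 10 mg/kg oral dose given to male Sprague-Dawley rats (~250 g), three per group. Blood was sampled via the retrobulbar vein at 0, 5, 15 and 30 min and at 1, 2, 5, 8 and 24 h. Plasma concentrations were measured by LC/MS/MS, and parameters came from noncompartmental analysis of mean plasma concentrations.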

[5] = Terminal half life in Sprague-Dawley rat at 10 mg/kg, iv; format: ADME, organism-based; parameters: dose 10 mg/kg, route intravenous; settings: in vivo, read-out: beta t1/2 (converted)
[6] = Volume of distribution at steady state in Sprague-Dawley rat at 10 mg/kg, iv; format: ADME, organism-based; parameters: dose 10 mg/kg, route intravenous; settings: in vivo, read-out: Vdss
[7] = Clearance in Sprague-Dawley rat at 10 mg/kg, iv; format: ADME, organism-based; parameters: dose 10 mg/kg, route intravenous; settings: in vivo
[8] = Tmax in Sprague-Dawley rat at 10 mg/kg, po; format: ADME, organism-based; parameters: dose 10 mg/kg, route oral; settings: in vivo; procedure, shortened: as §1
[9] = target: Neuraminidase (Influenza A virus) (UniProt B4URF0); experiment: Inhibition of influenza A virus (A/Guangdong/376/2001(H1N1)) neuraminidase infected in chick embryo using MUNANA as substrate at 1 uM after 1 hr by spectrophotometric analysis
Neuraminidase [10] = target: T1, Neuraminidase; experiment: Inhibition of Influenza A virus […]/78(H1N1) neuraminidase
Neuraminidase [11] = target: T1, Neuraminidase; experiment: Inhibition of Influenza A virus H5N1 neuraminidase
Neuraminidase [12] = target: T1, Neuraminidase; experiment: Inhibition of Influenza A virus Mississippi/1/85(H3N2) neuraminidase
[13] = Oral bioavailability in Sprague-Dawley rat at 10 mg/kg; format: ADME, organism-based; settings: in vivo; procedure, shortened: as §1
[14] = Terminal half life in Sprague-Dawley rat at 10 mg/kg, po; format: ADME, organism-based; parameters: dose 10 mg/kg, route oral; settings: in vivo, read-out: beta t1/2 (converted)
Procedure, shortened: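 Single 10 mg/kg oral dose given to male Sprague-Dawley rats (~250 g), three per group. Plasma concentrations were measured by LC/MS/MS, and parameters came from noncompartmental analysis of mean plasma concentrations.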

[15] = Volume of distribution at steady state in Sprague-Dawley rat at 2 mg/kg, iv; format: ADME, organism-based; parameters: dose 2 mg/kg, route intravenous; settings: in vivo, read-out: Vdss
Procedure, shortened: (§2)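 Male Sprague-Dawley rats (~250 g), three per group, given a single 2 mg/kg intravenous dose. Blood samples were drawn via the retrobulbar vein at 0, 5, 15 and 30 min and at 1, 2, 5, 8 and 24 h. Plasma levels were quantified by LC/MS/MS, and parameters were derived by noncompartmental analysis of mean plasma concentrations.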

[16] = Clearance in Sprague-Dawley rat at 2 mg/kg, iv; format: ADME, organism-based; parameters: dose 2 mg/kg, route intravenous; settings: in vivo; procedure, shortened: as §2
[17] = Mean residence time in Sprague-Dawley rat at 2 mg/kg, iv; format: ADME, organism-based; parameters: dose 2 mg/kg, route intravenous; settings: in vivo; procedure, shortened: as §2
[18] = AUC (0 to 8 hrs) in Sprague-Dawley rat at 2 mg/kg, iv; format: ADME, organism-based; parameters: time < 8 hr, dose 2 mg/kg, route intravenous; settings: plasma
Procedure, shortened: (§3)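 Male Sprague-Dawley rats (~250 g), three per group. One group received 10 mg/kg orally and the other 2 mg/kg intravenously. Blood was drawn from the retrobulbar vein at 0, 5, 15 and 30 min and at 1, 2, 5, 8 and 24 h. Plasma levels were measured by LC/MS/MS, and parameters were calculated by noncompartmental analysis of mean plasma concentrations.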

[19] = Terminal half life in Sprague-Dawley rat at 2 mg/kg, iv; format: ADME, organism-based; parameters: dose 2 mg/kg, route intravenous; settings: in vivo, read-out: beta t1/2 (converted); procedure, shortened: as §2
[20] = Cmax in Sprague-Dawley rat at 2 mg/kg, iv; format: ADME, organism-based; parameters: dose 2 mg/kg, route intravenous; settings: in vivo; procedure, shortened: as §2
[21] = Mean residence time in Sprague-Dawley rat at 10 mg/kg, po; format: ADME, organism-based; parameters: dose 10 mg/kg, route oral; settings: in vivo; procedure, shortened: as §1
[22] = AUC (0 to 8 hrs) in Sprague-Dawley rat at 10 mg/kg, po; format: ADME, organism-based; parameters: time < 8 hr, dose 10 mg/kg, route oral; settings: plasma; procedure, shortened: as §3

T1 sequence (B4URF0 whole entry): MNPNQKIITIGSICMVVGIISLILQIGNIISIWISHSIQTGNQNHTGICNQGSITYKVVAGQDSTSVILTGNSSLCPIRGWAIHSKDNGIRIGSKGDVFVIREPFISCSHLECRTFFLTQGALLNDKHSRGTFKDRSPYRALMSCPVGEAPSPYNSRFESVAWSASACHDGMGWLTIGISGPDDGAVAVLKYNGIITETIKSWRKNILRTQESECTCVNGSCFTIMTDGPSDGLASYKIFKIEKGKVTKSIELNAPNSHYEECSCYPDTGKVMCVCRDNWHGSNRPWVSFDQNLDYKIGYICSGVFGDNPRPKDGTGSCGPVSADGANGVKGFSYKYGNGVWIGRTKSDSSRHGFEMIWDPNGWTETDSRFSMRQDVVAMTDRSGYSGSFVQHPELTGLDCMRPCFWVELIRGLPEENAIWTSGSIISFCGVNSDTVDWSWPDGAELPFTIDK
Chain of Neuraminidase (Influenza A virus) (B4URF0 as listed by the source): as the sequence (B4URF0 whole entry) above

Structure (SMILES): CC[C@H](C)[C@H](NC(=O)C1=C[C@H](O)[C@@H](NC(C)=O)[C@H]([C@H](O)[C@H](O)CO)O1)C(=O)O
- IC50 (Neuraminidase [1]): > 1000 µM
- IC50 (Neuraminidase [2]): 939 µM
- IC50 (Neuraminidase [3]): 790 µM

Structure (SMILES): CC(=O)N[C@H]1[C@H]([C@H](O)[C@H](O)CO)OC(C(=O)O)=C[C@@H]1N=C(N)N [ZANAMIVIR]
- Cmax [4]: 60 ng/mL
- half-life [5]: 1.1 h
- Vd [6]: 0.8 L/kg
- clearance [7]: 31.7 mL/min/kg
- Tmax [8]: 1.2 h

Structure (SMILES): CC(=O)N[C@H]1[C@H]([C@H](O)[C@H](O)CO)OC(C(=O)N[C@H](C(=O)O)C(C)C)=C[C@@H]1O
- IC50 (Neuraminidase [1]): > 1000 µM
- IC50 (Neuraminidase [2]): 793 µM
- IC50 (Neuraminidase [3]): 688 µM

Structure (SMILES): CC(=O)N[C@H]1[C@H]([C@H](O)[C@H](O)CO)OC(C(=O)NCc2cccc(Cl)c2)=C[C@@H]1NC(=N)N
- inhibition [9]: 51%

Structure (SMILES): CC(=O)N[C@H]1[C@H]([C@H](O)[C@H](O)CO)OC(C(=O)NCc2ccc(C)cc2)=C[C@@H]1NC(=N)N
- IC50 (Neuraminidase [1]): 0.26 µM
- IC50 (Neuraminidase [2]): 0.28 µM
- IC50 (Neuraminidase [3]): 0.85 µM

Structure (SMILES): CC(=O)N[C@H]1[C@H]([C@H](O)[C@H](O)CO)OC(C(=O)NCc2ccccc2F)=C[C@@H]1NC(=N)N
- IC50 (Neuraminidase [1]): 0.24 µM
- IC50 (Neuraminidase [2]): 0.26 µM
- IC50 (Neuraminidase [3]): 0.89 µM

Structure (SMILES): CC(=O)N[C@H]1[C@H]([C@H](O)[C@H](O)CO)OC(C(=O)N[C@H](C(=O)O)C(C)C)=C[C@@H]1N
- IC50 (Neuraminidase [1]): 2.25 µM
- IC50 (Neuraminidase [2]): 4.3 µM
- IC50 (Neuraminidase [3]): 5.15 µM

Structure (SMILES): CC(=O)N[C@H]1[C@H]([C@H](O)[C@H](O)CO)OC(C(=O)N[C@H](C(=O)O)C(C)C)=C[C@@H]1NC(=N)N
- IC50 (Neuraminidase [1]): 2.14 µM
- IC50 (Neuraminidase [2]): 4.19 µM
- IC50 (Neuraminidase [3]): 0.107 µM

Structure (SMILES): CC(=O)N[C@H]1[C@H]([C@H](O)[C@H](O)CO)OC(C(=O)O)=C[C@@H]1O [NEU5AC2EN]
- IC50 (Neuraminidase [10]): 240 µM
- IC50 (Neuraminidase [11]): 0.012 µM
- IC50 (Neuraminidase [12]): 52 µM

Structure (SMILES): CC(=O)N[C@H]1[C@H]([C@H](O)[C@H](O)CO)OC(C(=O)N2CCC(C(=O)O)CC2)=C[C@@H]1N
- IC50 (Neuraminidase [1]): 6.33 µM
- IC50 (Neuraminidase [2]): 5.76 µM
- IC50 (Neuraminidase [3]): 5.86 µM

Structure (SMILES): CC(=O)N[C@H]1[C@H]([C@H](O)[C@H](O)CO)OC(C(=O)N[C@H](C(=O)O)c2ccccc2)=C[C@@H]1O
- IC50 (Neuraminidase [1]): 60.5 µM
- IC50 (Neuraminidase [2]): 74.4 µM
- IC50 (Neuraminidase [3]): 60 µM

Structure (SMILES): CC(=O)N[C@H]1[C@H]([C@H](O)[C@H](O)CO)OC(C(=O)N[C@@H](CC(C)C)C(=O)O)=C[C@@H]1N
- IC50 (Neuraminidase [1]): 159 µM
- IC50 (Neuraminidase [2]): 669 µM
- IC50 (Neuraminidase [3]): 647 µM

Structure (SMILES): CCOC(=O)C1=C[C@@H](OC(CC)CC)[C@H](NC(C)=O)[C@@H](N)C1.O=P(O)(O)O [OSELTAMIVIR PHOSPHATE]
- Cmax [4]: 30 ng/mL
- half-life [5]: 1.6 h
- Vd [6]: 1.3 L/kg
- clearance [7]: 25 mL/min/kg
- bioavailability [13]: 4.3%
- half-life [14]: 10.6 h
- Tmax [8]: 4 h

Structure (SMILES): CC(=O)N[C@H]1[C@H]([C@H](O)[C@H](O)CO)OC(C(=O)N[C@@H](CCC(=O)O)C(=O)O)=C[C@@H]1NC(=N)N
- IC50 (Neuraminidase [1]): 0.45 µM
- IC50 (Neuraminidase [2]): 0.16 µM
- IC50 (Neuraminidase [3]): 0.81 µM

Structure (SMILES): CC(=O)N[C@H]1[C@H]([C@H](O)[C@H](O)CO)OC(C(=O)NCC(=O)O)=C[C@@H]1N
- IC50 (Neuraminidase [1]): 13.9 µM
- IC50 (Neuraminidase [2]): 8.67 µM
- IC50 (Neuraminidase [3]): 16.7 µM

Structure (SMILES): CC(=O)N[C@H]1[C@H]([C@H](O)[C@H](O)CO)OC(C(=O)N2CCOCC2)=C[C@@H]1O
- IC50 (Neuraminidase [1]): 98.9 µM
- IC50 (Neuraminidase [2]): 66.7 µM
- IC50 (Neuraminidase [3]): 52.9 µM

Structure (SMILES): CC(=O)N[C@H]1[C@H]([C@H](O)[C@H](O)CO)OC(C(=O)NCc2ccc(F)cc2)=C[C@@H]1NC(=N)N
- inhibition [9]: 54.8%

Structure (SMILES): COc1ccc(CNC(=O)C2=C[C@H](O)[C@@H](NC(C)=O)[C@H]([C@H](O)[C@H](O)CO)O2)cc1
- IC50 (Neuraminidase [1]): > 1000 µM
- IC50 (Neuraminidase [2]): > 1000 µM
- IC50 (Neuraminidase [3]): 858 µM

Structure (SMILES): CC(=O)N[C@H]1[C@H]([C@H](O)[C@H](O)CO)OC(C(=O)N[C@@H](C)C(=O)O)=C[C@@H]1NC(=N)N
- IC50 (Neuraminidase [1]): 0.1 µM
- IC50 (Neuraminidase [2]): 0.063 µM
- IC50 (Neuraminidase [3]): 0.41 µM

Structure (SMILES): CC(=O)N[C@H]1[C@H]([C@H](O)[C@H](O)CO)OC(C(=O)N2CCC[C@@H](C(=O)O)C2)=C[C@@H]1N
- IC50 (Neuraminidase [1]): 103 µM
- IC50 (Neuraminidase [2]): 162 µM
- IC50 (Neuraminidase [3]): 146 µM

Structure (SMILES): CC(=O)N[C@H]1[C@H]([C@H](O)[C@H](O)CO)OC(C(=O)NCc2cccc(F)c2)=C[C@@H]1NC(=N)N
- Cmax [4]: 260 nM
- Vd [15]: 0.23 L/kg
- clearance [16]: 5.83 mL/min/kg
- MRT [17]: 0.65 h
- AUC(0-t) at 8 h [18]: 5380 ng·h/mL
- half-life [19]: 0.69 h
- Cmax [20]: 8800 ng/mL
- IC50 (Neuraminidase [1]): 0.09 µM
- IC50 (Neuraminidase [2]): 0.001 µM
- IC50 (Neuraminidase [3]): 0.013 µM
- bioavailability [13]: 1.41%
- MRT [21]: 6.29 h
- AUC(0-t) at 8 h [22]: 378 ng·h/mL
- half-life [14]: 2.96 h
- Tmax [8]: 1 h

Structure (SMILES): CC(=O)N[C@H]1[C@H]([C@H](O)[C@H](O)CO)OC(C(=O)N[C@@H](CC(C)C)C(=O)O)=C[C@@H]1NC(=N)N
- IC50 (Neuraminidase [1]): 5.11 µM
- IC50 (Neuraminidase [2]): 3.51 µM
- IC50 (Neuraminidase [3]): 22.5 µM

Structure (SMILES): CC(=O)N[C@H]1[C@H]([C@H](O)[C@H](O)CO)OC(C(=O)NCc2ccccc2)=C[C@@H]1O
- IC50 (Neuraminidase [1]): 143 µM
- IC50 (Neuraminidase [2]): 822 µM
- IC50 (Neuraminidase [3]): 707 µM

Structure (SMILES): CC(=O)N[C@H]1[C@H]([C@H](O)[C@H](O)CO)OC(C(=O)NCCC(=O)O)=C[C@@H]1NC(=N)N
- IC50 (Neuraminidase [1]): 0.36 µM
- IC50 (Neuraminidase [2]): 0.07 µM
- IC50 (Neuraminidase [3]): 0.5 µM

Structure (SMILES): CC(=O)N[C@H]1[C@H]([C@H](O)[C@H](O)CO)OC(C(=O)N[C@@H](CC(C)C)C(=O)O)=C[C@@H]1O
- IC50 (Neuraminidase [1]): > 1000 µM
- IC50 (Neuraminidase [2]): > 1000 µM
- IC50 (Neuraminidase [3]): 918 µM
